PMC3483416 (Archives of biochemistry and biophysics, 2012)

Experiment: Steady-state intrinsic tryptophan fluorescence of BclXL
Type: physicochemical
Settings: 5μM BclXL, excitation 290nm, 25 °C
In short: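 Tryptophan emission of 5 μM full-length human BclXL (N-His, E. coli-expressed) alone in 50 mM acetate pH 4, phosphate pH 6, Tris pH 8 or CAPS pH 10. 25 °C, 10-mm cuvette; excitation 290 nm; emission scanned 300–500 nm; 2.5-nm bandwidths. Spectra corrected against buffer reference. At least three repeats.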

With “full-length BclXL: Full-length human BclXL (residues 1-233), N-terminal His-tag, expressed in Escherichia coli” as the substance, how does the “intrinsic fluorescence vs pH” value (pH 4, 6, 8, 10) read?
The value was “drops as the pH changes from 4 to 6, it undergoes substantial enhancement at pH 8 only to drop again at pH 10”.

What about the tryptophan emission maximum (pH-independent) of the same substance?
Its tryptophan emission maximum is “around 338 nm”.
